Key:
[1] = Mean number of Plasmodium berghei ANKA […] production in Anopheles stephensi mosquito after treatment with the compound at a dosage 0 umol.1/kg; type: functional, Culicidae
Method in brief: (§1)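 BalbC mice were infected ip with 10⁷ P. berghei ANKA-parasitized erythrocytes. After 4 days, gametocytes and exflagellation were confirmed on Giemsa smears, and mice were randomized into groups of six. Each received a single ip dose (10 or 50 µmol/kg; controls given PBS). 2 h later, anesthetized mice were placed on Anopheles stephensi cages. Read-outs: % mosquitoes with oocysts, and mean oocysts per infected mosquito (SE).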

[2] = Mean number of Plasmodium berghei ANKA […] production in Anopheles stephensi mosquito after treatment with the compound at a dosage 10 umol.1/kg; type: functional, Culicidae; method in brief: as §1
Culicidae [3] = experiment: Percentage of Plasmodium berghei ANKA infected Anopheles stephensi mosquitos after treatment with the compound at a dosage of 10 umol.1/kg; type: functional; method in brief: as §1
Culicidae [4] = experiment: Percentage of Plasmodium berghei ANKA infected Anopheles stephensi mosquitos after treatment with the compound at a dosage of 50 umol.1/kg; type: functional; method in brief: as §1
[5] = Percent hydrolysis to the corresponding amino acid product 3, in 80% human plasma at 37C after 3 days of treatment with the compound; type: ADME, cell-free; settings: 72 h
Method in brief: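 Aliquots were quenched in acetonitrile and centrifuged. Supernatant went to reversed-phase HPLC (pH 4.75 sodium acetate/acetonitrile gradient with triethylamine) for substrate and amino acid product. Reported as % hydrolysis after 3 days.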

[6] = Mean number of Plasmodium berghei ANKA […] production in Anopheles stephensi mosquito after treatment with the compound at a dosage 50 umol.1/kg; type: functional, Culicidae; method in brief: as §1
[7] = Percent hydrolysis to the corresponding amino acid product 3, in pH 7.4 phosphate buffer at 37C after 3 days of treatment with the compound; type: ADME, Homo sapiens; settings: read-out: Hydrolysis
Method in brief: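 Hydrolysis followed in pH 7.4 phosphate saline buffer at 37 °C. Substrate and amino acid product were measured by reversed-phase HPLC (pH 4.75 sodium acetate/acetonitrile gradient with triethylamine). Reported as % conversion after 3 days and as half-life in days.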

Culicidae [8] = experiment: Percentage of Plasmodium berghei ANKA infected Anopheles stephensi mosquitos after treatment with the compound at a dosage of 0 umol.1/kg; type: functional; method in brief: as §1

Row | SMILES | Activity [1] | Activity [2] | Infectedmosquitoes (Culicidae [3]) [%] | Infectedmosquitoes (Culicidae [4]) [%] | Hydrolysis [5] [%] | Activity [6] | degraded at 72 h [7] [%] | Infectedmosquitoes (Culicidae [8]) [%]
1 | COc1cc(NC(C)CCCN2C(=O)[C@H](C(C)C)NC23CCCCCC3)c2ncccc2c1 (stereo partly drawn) | 120 | 17.7 | 65 |  |  |  |  | 
2 | COc1cc(NC(C)CCCN2C(=O)[C@H](C(C)C)NC23CCCC3)c2ncccc2c1 (stereo partly drawn) | 51 | 4.2 | 35 | 15 | 5 | 0.5 |  | 
3 | COc1cc(NC(C)CCCN2C(=O)[C@H](Cc3ccccc3)NC23CCCCCC3)c2ncccc2c1 (stereo partly drawn) | 120 | 78.9 | 90 | 0 |  | 0 | 10 | 
4 | COc1cc(NC(C)CCCN)c2ncccc2c1 (stereo not drawn) [PRIMAQUINE] | 83.2 | 2.6 | 10 | 50 |  | 0 |  | 0
5 | COc1cc(NC(C)CCCN2C(=O)CNC23CCCCC3)c2ncccc2c1 (stereo not drawn) | 105 | 7.4 | 25 | 0 |  | 0 |  | 65
6 | COc1cc(NC(C)CCCN2C(=O)[C@H](C)NC23CCCCC3)c2ncccc2c1 (stereo partly drawn) | 83.2 | 0.8 | 20 | 0 | 9 | 0 |  | 
7 | COc1cc(NC(C)CCCN2C(=O)[C@H](Cc3ccccc3)NC23CCCCC3)c2ncccc2c1 (stereo partly drawn) | 83.2 | 71 | 83 | 0 |  | 0 |  | 
8 | COc1cc(NC(C)CCCN2C(=O)[C@H](C(C)C)NC23CCCCC3)c2ncccc2c1 (stereo partly drawn) | 51 | 61.1 | 85 | 25 |  | 0.4 | 8 | 
9 | COc1cc(NC(C)CCCN2C(=O)[C@H](CC(C)C)NC2(C)C)c2ncccc2c1 (stereo partly drawn) | 120 | 13.7 | 30 | 20 |  | 1 | 10 | 
10 | COc1cc(NC(C)CCCN2C(=O)CNC2(C)C)c2ncccc2c1 (stereo not drawn) | 105 | 6.1 | 21 | 0 | 16 | 0 |  | 
11 | COc1cc(NC(C)CCCN2C(=O)[C@H](Cc3ccccc3)NC2(C)C)c2ncccc2c1 (stereo partly drawn) | 66.1 | 61.2 | 76 | 0 |  | 0 | 6 | 
12 | COc1cc(NC(C)CCCN2C(=O)[C@H](C(C)C)NC2(C)C)c2ncccc2c1 (stereo partly drawn) | 105 | 5 | 25 | 5 |  | 0.9 |  | 
13 | COc1cc(NC(C)CCCN2C(=O)[C@H](Cc3ccccc3)NC23CCCC3)c2ncccc2c1 (stereo partly drawn) | 66.1 | 51.6 | 65 | 0 | 3 | 0 |  | 
